In experiment [1] the test system is Mycobacterium avium. The experiment in a line: Antimycobacterial activity against INH/RIF/OFX resistant Mycobacterium avium 330/88 after 21 days. It is filed as functional. As to conditions: 330/88, 504 h.
Experiment [2] deals with Mycobacterium kansasii. The experiment in a line: Antimycobacterial activity against Mycobacterium kansasii 6509/96 after 14 days. In kind it is functional. As to conditions: 6509/96, 336 h.
Experiment [3] deals with Mycobacterium kansasii. Put plainly: Antimycobacterial activity against Mycobacterium kansasii 6509/96 after 21 days. In kind it is functional. The note with it: 6509/96, 504 h.
In experiment [4] the test system is Mycobacterium tuberculosis. Put plainly: Antimycobacterial activity against Mycobacterium tuberculosis H37Rv after 21 days. The note with it: 504 h. It is filed as functional.
In experiment [5] the test system is Mycobacterium avium. Put plainly: Antimycobacterial activity against INH/RIF/OFX resistant Mycobacterium avium 330/88 after 14 days. As to conditions: 330/88, 336 h. It is filed as functional.
Experiment [6] concerns Mycobacterium kansasii. Put plainly: Antimycobacterial activity against Mycobacterium kansasii 6509/96 after 7 days. It is filed as functional. As to conditions: 6509/96, 168 h.
Experiment [7] concerns Mycobacterium kansasii. Put plainly: Antimycobacterial activity against Mycobacterium kansasii 235/80 after 21 days. As to conditions: 235/80, 504 h. It is filed as functional.
Experiment [8] concerns Mycobacterium kansasii. Put plainly: Antimycobacterial activity against Mycobacterium kansasii 235/80 after 7 days. It is filed as functional. As to conditions: 235/80, 168 h.
In experiment [9] the test system is HepG2. Put plainly: Cytotoxicity against human HepG2 cells assessed as reduction in cell viability by MTS assay. It is filed as cell-based. The method, boiled down: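 HepG2 human hepatocellular carcinoma cells (passage 2-4) were cultured in Eagle's MEM with 10% FBS, 1% L-glutamine and non-essential amino acids. Compounds were dissolved in DMSO and tested in triplicate at eight concentrations. Viability was read by colorimetric MTS tetrazolium reduction. Controls were 100% viability and 0% viability (10% DMSO). IC50 is the concentration reducing viability to 50% of control.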

Experiment [10] relates to Mycobacterium tuberculosis. The experiment in a line: Antimycobacterial activity against Mycobacterium tuberculosis H37Rv after 14 days. The note with it: 336 h. In kind it is functional.
For experiment [11], the system named is Mycobacterium kansasii. The experiment in a line: Antimycobacterial activity against Mycobacterium kansasii 235/80 after 14 days. It is filed as functional. As to conditions: 235/80, 336 h.

Converted amounts (≈) assume the structure as drawn.

Regarding `CCCCCCCCCCNC(=O)NNC(=O)c1ccncc1`, the MIC in experiment [1] was found to be 500 µM (≈ 160 µg/mL); in experiment [2] it was 250 µM (≈ 80.1 µg/mL); in experiment [3], 250 µM (≈ 80.1 µg/mL); in experiment [4] it was 32 µM (≈ 10.3 µg/mL); in [5] it was 500 µM (≈ 160 µg/mL); in [6], 125 µM (≈ 40.1 µg/mL). Further, the minimum inhibitory concentration (MIC) was 125 µM (≈ 40.1 µg/mL) in [7], 32 µM (≈ 10.3 µg/mL) in experiment [8], 16 µM (≈ 5.13 µg/mL) in experiment [10] and 62.5 µM (≈ 20 µg/mL) in experiment [11]. Further, the IC50 in experiment [9] is > 250 µM.
Regarding `CCCCCCCCCNC(=O)NNC(=O)c1ccncc1`, the MIC in [1] came to 250 µM (≈ 76.6 µg/mL); in [2], 125 µM (≈ 38.3 µg/mL); in experiment [3], 125 µM (≈ 38.3 µg/mL); in experiment [4], 125 µM (≈ 38.3 µg/mL); in [5], 250 µM (≈ 76.6 µg/mL); in [6] it was 62.5 µM (≈ 19.2 µg/mL). In addition, the MIC in [7] was determined as 125 µM (≈ 38.3 µg/mL); in experiment [8] it was 32 µM (≈ 9.81 µg/mL); in experiment [10] it was 62.5 µM (≈ 19.2 µg/mL); in experiment [11], 62.5 µM (≈ 19.2 µg/mL). The IC50 in experiment [9] was > 250 µM.
In the case of `CCCCCCCCCCCCCCCNC(=O)NNC(=O)c1ccncc1`, the MIC in experiment [1] is 125 µM (≈ 48.8 µg/mL); in experiment [2], 62.5 µM (≈ 24.4 µg/mL); in [3], 125 µM (≈ 48.8 µg/mL); in experiment [4] it was 62.5 µM (≈ 24.4 µg/mL); in experiment [5], 125 µM (≈ 48.8 µg/mL); in [6], 62.5 µM (≈ 24.4 µg/mL). Also, the MIC in experiment [7] is 62.5 µM (≈ 24.4 µg/mL); in experiment [8], 32 µM (≈ 12.5 µg/mL); in experiment [10], 32 µM (≈ 12.5 µg/mL); in [11], 62.5 µM (≈ 24.4 µg/mL). In experiment [9], the IC50 is > 75 µM.
For `CCNc1nnc(-c2ccncc2)o1`, the MIC in [1] is > 1000 µM; in [2], > 1000 µM; in [3] it was > 1000 µM; in experiment [4] it was > 1000 µM; in [5], > 1000 µM; in experiment [6], 1000 µM (≈ 190 µg/mL). Moreover, the MIC in experiment [7] is > 1000 µM; in experiment [8], 1000 µM (≈ 190 µg/mL); in experiment [10] it was > 1000 µM; in [11], > 1000 µM.
In the case of `CCCCCCCCCCCCCNc1nnc(-c2ccncc2)o1`, the MIC in experiment [1] was determined as 250 µM (≈ 86.1 µg/mL); in experiment [2], 250 µM (≈ 86.1 µg/mL); in experiment [3], 250 µM (≈ 86.1 µg/mL); in experiment [4], 250 µM (≈ 86.1 µg/mL); in [5], 250 µM (≈ 86.1 µg/mL); in [6] it was 125 µM (≈ 43.1 µg/mL). The MIC in [7], in [8], in [10] and in [11] was 250 µM (≈ 86.1 µg/mL) in each case.
Turning to `CCCCCCCCCCCCCCCNc1nnc(-c2ccncc2)o1`, the minimal inhibitory concentration (MIC) in experiment [1] worked out at 500 µM (≈ 186 µg/mL); in experiment [2], 250 µM (≈ 93.1 µg/mL); in [3], 250 µM (≈ 93.1 µg/mL); in [4], 125 µM (≈ 46.6 µg/mL); in experiment [5] it was 250 µM (≈ 93.1 µg/mL); in experiment [6], 125 µM (≈ 46.6 µg/mL). For the same compound, the MIC in experiment [7] stood at 250 µM (≈ 93.1 µg/mL); in experiment [8], 62.5 µM (≈ 23.3 µg/mL); in experiment [10] it was 125 µM (≈ 46.6 µg/mL); in [11] it was 125 µM (≈ 46.6 µg/mL).
In the case of `CCCCCCNc1nnc(-c2ccncc2)o1`, the MIC stood at 500 µM (≈ 123 µg/mL) in experiment [1]; 250 µM (≈ 61.6 µg/mL) in [2]; 500 µM (≈ 123 µg/mL) in experiment [3]; 250 µM (≈ 61.6 µg/mL) in [4]; 500 µM (≈ 123 µg/mL) in experiment [5]; 125 µM (≈ 30.8 µg/mL) in [6]. Also, the MIC in experiment [7] came to 500 µM (≈ 123 µg/mL); in experiment [8] it was 250 µM (≈ 61.6 µg/mL); in experiment [10], 250 µM (≈ 61.6 µg/mL); in [11], 500 µM (≈ 123 µg/mL).
For `CCCCCCCCCCCCNC(=O)NNC(=O)c1ccncc1`, the MIC in experiment [1] was 62.5 µM (≈ 21.8 µg/mL); in experiment [2], 62.5 µM (≈ 21.8 µg/mL); in experiment [3] it was 62.5 µM (≈ 21.8 µg/mL); in [4], 32 µM (≈ 11.2 µg/mL); in experiment [5] it was 32 µM (≈ 11.2 µg/mL); in experiment [6] it was 62.5 µM (≈ 21.8 µg/mL). Moreover, the MIC was found to be 125 µM (≈ 43.6 µg/mL) in experiment [7], 32 µM (≈ 11.2 µg/mL) in experiment [8], 32 µM (≈ 11.2 µg/mL) in [10] and 62.5 µM (≈ 21.8 µg/mL) in experiment [11]. In addition, the IC50 in experiment [9] was > 50 µM.
Regarding `CCCCCCCCCCCCCCNc1nnc(-c2ccncc2)o1`, the MIC in experiment [1], in experiment [2], in experiment [3], in [4], in [5] and in experiment [6] was 250 µM (≈ 89.6 µg/mL) each time. The MIC in [7], in experiment [8], in experiment [10] and in [11] was 250 µM (≈ 89.6 µg/mL) each time.
For the compound `CNc1nnc(-c2ccncc2)o1`, the MIC is > 1000 µM in experiment [1]; 1000 µM (≈ 176 µg/mL) in experiment [2]; 1000 µM (≈ 176 µg/mL) in experiment [3]; 500 µM (≈ 88.1 µg/mL) in experiment [4]; > 1000 µM in experiment [5]; 1000 µM (≈ 176 µg/mL) in experiment [6]. Further, the MIC was > 1000 µM in experiment [7], 500 µM (≈ 88.1 µg/mL) in experiment [8], 500 µM (≈ 88.1 µg/mL) in [10] and 1000 µM (≈ 176 µg/mL) in experiment [11].
Regarding `CCCCCCCCCCCCCCCCNc1nnc(-c2ccncc2)o1`, the MIC was 250 µM (≈ 96.6 µg/mL) in experiment [1]; 500 µM (≈ 193 µg/mL) in [2]; 500 µM (≈ 193 µg/mL) in experiment [3]; 250 µM (≈ 96.6 µg/mL) in experiment [4]; 250 µM (≈ 96.6 µg/mL) in experiment [5]; 250 µM (≈ 96.6 µg/mL) in experiment [6]. Besides, the MIC was 500 µM (≈ 193 µg/mL) in experiment [7], 250 µM (≈ 96.6 µg/mL) in experiment [8], 250 µM (≈ 96.6 µg/mL) in experiment [10] and 500 µM (≈ 193 µg/mL) in [11].

The MIC is the smallest concentration in the dilution series that meets the test's criterion for growth inhibition. Read a high MIC as a need for much substance. For orientation: IC50 means the point on the concentration scale where inhibition reaches its midpoint.

Source of the values: ChEMBL document CHEMBL4152223 (Eur J Med Chem, 2018).
